MC4R antag cAMP: antagonists of human melanocortin 4 receptor (MC4R). P32245. MC4R-expressing cells, MTII-stimulated cAMP, LANCE TR-FRET. inhibition, % at 6.5 µM. 360,000 compounds, 0.48% hits. AID 540295;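 active = inhibition above its plate's cutoff, the mean of tested wells on that plate plus 3 SD, cut at about 29% in these data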;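 also: 0% = Melanotan II alone and 100% = Melanotan II plus saturating MCL0020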
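Test system: U2OS cells stably expressing human melanocortin 4 receptor (MC4R); also added: Melanotan II challenge; compound: 6.5 µM single dose; timing: 30-min compound preincubation, 1-h Melanotan II challenge, 1-h detection, room temperature; signal: Eu-cAMP/anti-cAMP TR-FRET, emission 671 nm; repeats: one well per compound, no replicates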
TLR9-MyD88 inh: TLR9-MyD88 interaction inhibition; Q9NR96+Q99836; CHO BLA complementation TLR9-MyD88, CCF4 FRET ratio; inhibition, % at 4.98 µM; 340,000 compounds, 0.21% hits;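 active = inhibition above the mean over all tested compounds plus 3 SD, cut at about 21% in these data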;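 also: 0% = DMSO only wells and 100% = clavulanate BLA inhibitor control wells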
NOD2 RIPK2 PPI: inhibitors of human NOD2-RIPK2 interaction; O43353; AID 624267; 360,000 compounds, 0.38% hits; CHO BLA complementation NOD2-RIPK2, CCF4 ratio; inhibition, % at 4.98 µM; in the data active = inhibition above about 21%;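 also: 0% = vehicle only and 100% = reference blocker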
MC4R barr agon: human MC4R agonism via beta-arrestin. P32245. U2OS MC4R beta-arrestin complementation, luminescence; percent of melanotan II response, DMSO zero. activation, % at 8.9 µM. 360,000 compounds, 0.98% hits. AID 540308;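 active = activation above a per-plate cutoff, the mean activation of sample wells on that plate plus 3 SD, cut at about 8% in these data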
TLR4 MyD88 comp: TLR4-MyD88 interaction inhibition in cells; O00206+Q99836; HeLa CL3-4 TLR4/MyD88 BLA complementation, FRET ratio; inhibition, % at 8.4 µM; 200,000 compounds, 0.18% hits; AID 861; in the data active = inhibition above about 25%;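 also: 0% = vehicle and 100% = reference inhibitor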
NTR1 ag: activates human neurotensin receptor 1. P30989. NTR1-U2OS beta-arrestin-GFP spot imaging, agonist mode. activation, % at 20 µM. 330,000 compounds, 0.17% hits. AID 493036;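 active = activation at or above 40% of the spot to cytoplasm intensity ratio, with at least 20 cells analyzed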;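 also: 0% = DMSO without peptide and 100% = 100 nM NTR1 peptide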
Target sequence (P30989 whole entry, looked up): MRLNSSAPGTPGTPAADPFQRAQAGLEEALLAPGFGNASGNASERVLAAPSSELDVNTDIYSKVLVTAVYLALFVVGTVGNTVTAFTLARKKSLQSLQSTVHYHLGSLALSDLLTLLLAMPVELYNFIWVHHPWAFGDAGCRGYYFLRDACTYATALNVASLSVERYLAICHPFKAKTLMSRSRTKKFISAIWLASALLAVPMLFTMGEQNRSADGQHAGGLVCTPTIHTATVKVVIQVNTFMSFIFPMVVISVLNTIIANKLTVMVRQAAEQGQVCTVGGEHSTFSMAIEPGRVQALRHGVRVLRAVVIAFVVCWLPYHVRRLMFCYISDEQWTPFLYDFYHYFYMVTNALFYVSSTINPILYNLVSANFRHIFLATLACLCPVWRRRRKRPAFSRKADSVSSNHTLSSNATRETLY
MC4R barr ag: human MC4R beta-arrestin agonism confirmation; shares compounds with MC4R barr agon; U2OS MC4R beta-arrestin recruitment, luminescence; scaled DMSO 0%, Melanotan II 100%; activation, % at 8.9 µM; 2,400 compounds, 31% hits; AID 602192;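 active = mean activation across replicates above the hit cutoff set in the earlier primary screen, cut at about 8% in these data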
MOR-DOR barr ag: activates mu-delta opioid heterodimer, MC4R agonist counter-screen. shares compounds with MC4R barr agon. U2OS PathHunter beta-arrestin, beta-gal luminescence; percent of deltorphin B response, DMSO zero. activation, % at 9.2 µM. 2,400 compounds, 5.8% hits. AID 602194;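 active = mean activation across replicates exceeds the hit threshold derived in the earlier primary screen, cut at about 18% in these data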;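 also: 100% = deltorphin B at 0.9 µM final and 0% = DMSO alone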
Active calls of the source: *; · = no result shown. Hits are enriched below; roughly 1.9% of the tested compounds scored in any of these assays.

SMILES	MC4R antag cAMP	TLR9-MyD88 inh	NOD2 RIPK2 PPI	MC4R barr agon	TLR4 MyD88 comp	NTR1 ag	MC4R barr ag	MOR-DOR barr ag
CCOC(=O)c1c(C)[nH]c(C(=O)Cn2nnc(-c3ccccc3Cl)n2)c1C	4	3	-2	2	1	2	·	·
COc1cccc(CN2CC(O)=C(c3nc(-c4ccc(Cl)cc4)cs3)C2=N)c1	2	0	-6	2	-18	1	·	·
Cc1cccc(C)c1OCC(=O)OC/C(O)=C(\C#N)c1nc2ccccc2[nH]1	3	-3	-2	21*	-6	5	5	8
CCOc1ccc(CNC(=O)CCS(=O)(=O)Cc2ccccc2C)cc1OC	11	-8	3	2	0	0	·	·
CCOC(=O)CNC(=O)c1cc(-c2ccccn2)nc2c(C)c(Cl)ccc12	15	9	-7	30*	3	6	-3	5
Cc1cc(S(=O)(=O)N2CCOCC2)ccc1OCC(=O)Nc1ccc(F)c(Cl)c1	-1	12	1	16*	·	1	-2	4
Cc1ccccc1NC(=O)c1oc(=O)c2ccccc2c1-c1ccccc1	-3	-3	-5	-1	-14	1	·	·
C=CCOc1ccc(/C=C/C(=O)OCc2csc(CC(=O)Nc3ccccc3C)n2)cc1	3	-6	-13	15*	·	6	8.7*	15
O=C(CO/N=C/c1ccccc1OC(F)F)N1CCc2ccccc21	24	3	-2	11*	5	0	-2	10
CC(C)c1ccc(NC(=O)COC(=O)[C@@H]2CCCN2C(=O)c2cccs2)cc1	0	5	2	0	·	8	·	·
CC1(C)C[C@H]2C3=CCC4[C@@]5(C)CC[C@H](O[C@@H]6O[C@H](C(=O)O)[C@@H](O)[C@H](O)[C@H]6O)[C@@](C)(CO)C5CC[C@@]4(C)[C@]3(C)C[C@H](O)[C@@]2(CO)[C@@H](O)[C@@H]1O (stereo partly drawn)	19	0	2	0	·	0	·	·
CCOC(=O)c1ccc(-c2ccc(-c3cc(=O)oc4cc(OC)c(OC)c(OC)c34)cc2)cc1	0	5	4	0	·	4	·	·
Cc1ccc(NC(=O)CSc2nc(-c3ccco3)cc(C(F)(F)F)n2)cc1C	-21	0	-4	24*	0	0	4	4
CC(OC(=O)[C@H](C)N=C1NS(=O)(=O)c2ccccc21)C(=O)Nc1ccc(F)c(F)c1F (stereo partly drawn)	13	-4	5	0	·	·	·	·
CCCCCCCCCCCCCCCC[n+]1cccc2ccccc21	-8	-6	3	18*	13	1	34*	23*
O=C(COc1ccc2c(c1)CCC2)NCc1ccc(Cl)cc1	8	-3	-4	12*	1	0	4	7
Clc1cccc(-c2nc3nc4ccccc4nc3n2Cc2ccccc2)c1	7	-4	-11	24*	-12	7	1	5
CN1C(=O)/C(=C/c2ccc(OCc3ccccc3F)cc2)NC1=S	8	-8	9	20*	·	20	2	5
N/C(Cc1ccc(Cl)c(Cl)c1)=N\OC(=O)c1ccc(Br)o1	8	4	5	8	·	2	·	·
Cc1ccc(-n2c(-c3ccco3)nc3nc4ccccc4nc32)cc1	-1	-11	0	-2	-1	4	·	·
CCOC(=O)c1c(NC(=O)CSc2ncnc3ccccc23)sc(C(C)=O)c1C	3	-5	-3	-2	0	2	·	·
CCC(C)(C)n1nnnc1C(C(C)C)N(Cc1cccnc1)Cc1ccco1 (stereo not drawn)	1	2	4	-1	6	0	·	·
Cc1ccc(OCCn2cccn2)c(C)c1	5	-9	4	-1	-11	3	·	·
COc1ccc(OCCNc2cc(N3CCCCC3)ccc2[N+](=O)[O-])cc1	23	0	-9	-2	-4	0	·	·
CCOc1ccc(Nc2oc(-c3ccco3)nc2C#N)cc1	9	-10	-8	2	5	-1	·	·
SMILES	MC4R antag cAMP	TLR9-MyD88 inh	NOD2 RIPK2 PPI	MC4R barr agon	TLR4 MyD88 comp	NTR1 ag	MC4R barr ag	MOR-DOR barr ag
COc1ccccc1C(=O)NNC(=O)c1cc2ccccc2cc1O	-3	1	3	-1	·	·	·	·
CCCCCCCCCCCC1N=C(N)NC(CCCO)=C1C(=O)OC (stereo not drawn)	7	-21	-11	12*	·	·	26*	5
COc1ccc2cc(C(=O)N3CCC(Cc4ccccc4)CC3)[nH]c2c1	7	11	0	10*	·	3	8	4
COc1ccccc1CC(=O)N(Cc1ccccc1)c1ccc(C)cc1	2	3	8	-1	·	3	·	·
O=C(O)c1ccc(N=Cc2c(O)ccc3oc4c(c23)CCCC4)cc1	3	12	2	2	·	4	·	·
c1cc2ccc3ccc(-n4cnnn4)c4ccc(c1)c2c34	-12	2	0	31*	-16	6	6	6
Cc1ccccc1CN1C(=O)CSCC1(C)C(=O)Nc1ccc2c(c1)OCCO2 (stereo not drawn)	·	·	0	·	·	·	·	·
CCOC(=O)C1=C(O)/C(=C\c2ccc(CNC(=O)C(=O)Nc3ccc(C)c(C)c3)o2)N=C1C	·	·	·	·	-6	·	·	·
CCOC(=O)C1(CCc2ccccc2)CCN(C(=O)c2ccoc2)CC1	3	6	-7	0	-20	0	·	·
Cc1ccc(C(=O)Nc2ccc(C(=O)/C=C/c3cccs3)cc2)cc1	9	5	-1	28*	-2	0	2	6
COC(=O)c1cnc(Oc2c(Cl)cc(N)cc2Cl)cc1C(F)(F)F	4	15	-4	0	·	10	·	·
CN(Cc1ccccc1)C(=O)CSc1nc2ccccc2c(=O)n1Cc1ccco1	13	-6	-1	-2	-8	7	·	·
CC(C)CN1C(=O)/C(=C(/C#N)C(=O)NC2CCCCC2)c2ccccc21	15	-3	0	2	-4	1	·	·
CC(=O)Nc1cc(-c2cccc(F)c2)cn2c(-c3ccc(F)cc3)cnc12	3	·	13	40*	·	·	64*	2
COc1ccccc1/C=C/C=N/n1c(-c2ccccc2)n[nH]c1=S	20	-2	0	8	·	5	·	·
COc1ccc(CNC(=O)[C@@H]2CC=C[C@@H]3CCN(Cc4ccc(Cl)c(Cl)c4)C(=O)[C@@H]32)cc1	1	-2	6	18*	·	3	8.8*	3
COc1cc2c(-c3ccccc3)c(C)oc2cc1/C=N/NC(N)=S	23	0	-17	16*	·	3	8.7*	10

Assay outcomes: PubChem BioAssay, several laboratories
